From ChEMBL document CHEMBL3745678, “Novel β-Carboline/Hydroxamic Acid Hybrids Targeting Both Histone Deacetylase and DNA Display High Anticancer Activity via Regulation of the p53 Signaling Pathway” (J Med Chem, 2015)
Active and inactive are the calls of the source. The rule behind the calls is not given here.

Key:
[1] = tested on: LoVo; test: Antiproliferative activity against human LoVo cells assessed as cell viability after 48 hrs by MTT assay; assay type: functional, cell-based
[2] = molecular target: Histone deacetylase; test: Inhibition of HDAC in human HeLa cell nuclear extract using Boc-Lys (Ac)-AMC as substrate after 60 mins by fluorometric analysis; assay type: cell-based
[3] = Antiproliferative activity against human HCT116 cells assessed as cell viability after 48 hrs by MTT assay; assay type: functional, cell-based, HCT-116; details: for IC50: Homo sapiens, HCT-116, 48 h
[4] = Antiproliferative activity against human SW620 cells assessed as cell viability after 48 hrs by MTT assay; assay type: functional, cell-based; details: SW-620, 48 h
[5] = tested on: HCT-116; test: Induction of DNA damage in human HCT116 cells assessed as histone H2AX phosphorylation at S139 at 20 uM after 12 hrs by western blot analysis; assay type: functional, cell-based
Outline: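 HCT116 cells treated for 12 h, then lysed on ice in PBS with 1% Nonidet P-40, 0.5% sodium deoxycholate, 0.1% SDS and protease inhibitors. Up to 50 µg protein run on SDS-PAGE and blotted to PVDF. Probed overnight at 4 °C with anti-H2AX S139ph, with ECL detection. Band intensity scanned relative to β-actin, three separate experiments.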

[6] = molecular target: Histone deacetylase 1 (Homo sapiens, UniProt Q13547); test: Inhibition of recombinant human HDAC1 using Boc-Lys (Ac)-AMC as substrate after 60 mins by fluorometric analysis
Histone deacetylase 1, sequence (Q13547 whole entry): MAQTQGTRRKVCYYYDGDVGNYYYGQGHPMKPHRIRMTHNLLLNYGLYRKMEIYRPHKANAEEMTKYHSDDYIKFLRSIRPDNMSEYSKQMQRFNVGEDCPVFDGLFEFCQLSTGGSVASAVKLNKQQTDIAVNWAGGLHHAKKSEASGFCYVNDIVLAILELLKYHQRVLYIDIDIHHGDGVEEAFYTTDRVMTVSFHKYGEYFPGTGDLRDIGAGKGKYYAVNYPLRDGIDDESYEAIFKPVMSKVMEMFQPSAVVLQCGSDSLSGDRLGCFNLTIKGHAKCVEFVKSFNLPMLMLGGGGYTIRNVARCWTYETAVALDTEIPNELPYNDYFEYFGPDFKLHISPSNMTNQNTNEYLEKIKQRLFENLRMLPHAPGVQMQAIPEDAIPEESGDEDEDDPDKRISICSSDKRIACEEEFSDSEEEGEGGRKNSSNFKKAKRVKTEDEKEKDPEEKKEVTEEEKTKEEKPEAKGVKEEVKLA

[7] = molecular target: T1, Protein deacetylase HDAC6 (Homo sapiens, UniProt Q9UBN7); test: Inhibition of recombinant human HDAC6 using Boc-Lys (Ac)-AMC as substrate after 60 mins by fluorometric analysis
T1 sequence (Q9UBN7 whole entry): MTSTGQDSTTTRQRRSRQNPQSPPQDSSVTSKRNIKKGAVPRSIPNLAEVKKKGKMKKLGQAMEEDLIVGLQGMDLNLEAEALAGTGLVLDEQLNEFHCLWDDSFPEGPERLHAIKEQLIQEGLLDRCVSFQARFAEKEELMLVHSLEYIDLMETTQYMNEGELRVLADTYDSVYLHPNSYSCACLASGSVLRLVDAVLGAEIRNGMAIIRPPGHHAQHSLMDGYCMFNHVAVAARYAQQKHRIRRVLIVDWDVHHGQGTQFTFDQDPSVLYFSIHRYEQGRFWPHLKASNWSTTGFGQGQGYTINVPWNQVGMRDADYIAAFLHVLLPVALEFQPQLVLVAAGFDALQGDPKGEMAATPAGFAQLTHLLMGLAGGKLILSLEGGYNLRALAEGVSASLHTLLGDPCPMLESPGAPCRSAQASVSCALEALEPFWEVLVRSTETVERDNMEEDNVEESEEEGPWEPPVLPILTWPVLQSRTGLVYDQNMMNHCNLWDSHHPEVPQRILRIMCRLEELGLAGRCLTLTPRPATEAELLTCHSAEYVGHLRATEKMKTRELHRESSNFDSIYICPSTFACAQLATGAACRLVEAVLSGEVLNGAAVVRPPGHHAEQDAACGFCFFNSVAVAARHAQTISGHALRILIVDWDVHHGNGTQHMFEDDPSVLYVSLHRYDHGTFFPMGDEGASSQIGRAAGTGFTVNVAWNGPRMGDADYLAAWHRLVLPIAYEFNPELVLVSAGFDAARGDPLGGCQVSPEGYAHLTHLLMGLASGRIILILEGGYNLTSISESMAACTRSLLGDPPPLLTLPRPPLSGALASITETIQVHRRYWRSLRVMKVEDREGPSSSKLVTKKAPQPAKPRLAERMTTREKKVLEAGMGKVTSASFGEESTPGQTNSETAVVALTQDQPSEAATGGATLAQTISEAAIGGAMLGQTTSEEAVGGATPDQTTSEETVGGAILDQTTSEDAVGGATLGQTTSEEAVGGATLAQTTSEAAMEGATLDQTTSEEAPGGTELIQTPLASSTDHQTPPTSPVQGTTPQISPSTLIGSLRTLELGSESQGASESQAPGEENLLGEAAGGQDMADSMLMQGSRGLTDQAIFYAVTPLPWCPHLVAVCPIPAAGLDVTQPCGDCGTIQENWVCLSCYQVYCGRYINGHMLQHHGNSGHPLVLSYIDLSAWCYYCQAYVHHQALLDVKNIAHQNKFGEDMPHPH

[8] = molecular target: T2, Histone deacetylase 8 (Homo sapiens, UniProt Q9BY41); test: Inhibition of recombinant human HDAC8 using Boc-Lys (Ac)-AMC as substrate after 60 mins by fluorometric analysis
T2 sequence (Q9BY41 whole entry): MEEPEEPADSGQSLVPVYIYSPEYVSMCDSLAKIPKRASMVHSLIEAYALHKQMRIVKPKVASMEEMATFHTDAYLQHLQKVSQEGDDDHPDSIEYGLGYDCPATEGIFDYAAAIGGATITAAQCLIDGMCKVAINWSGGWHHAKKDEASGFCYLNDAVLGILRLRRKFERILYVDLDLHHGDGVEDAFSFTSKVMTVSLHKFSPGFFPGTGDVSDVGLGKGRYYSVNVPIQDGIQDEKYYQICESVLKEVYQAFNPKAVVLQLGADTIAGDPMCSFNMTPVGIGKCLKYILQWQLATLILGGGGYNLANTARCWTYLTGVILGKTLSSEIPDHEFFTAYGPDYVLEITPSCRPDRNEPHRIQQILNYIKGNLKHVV

[9] = tested on: SW480; test: Antiproliferative activity against human SW480 cells assessed as cell viability after 48 hrs by MTT assay; assay type: functional, cell-based; details: SW480, 48 h
[10] = tested on: HCT-116; test: Induction of DNA damage in human HCT116 cells assessed as histone H2AX phosphorylation at S139 after 12 hrs by western blot analysis; assay type: functional, cell-based
Outline: (§1)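 DNA-damage marker. HCT116 cells treated 12 h with compound or vehicle. Lysates immunoblotted with anti-H2AX S139ph, and β-actin served as the control. Relative levels were obtained by densitometric scanning; means ± SD of three separate experiments.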

[11] = molecular target: Cellular tumor antigen p53 (Homo sapiens) (UniProt P04637); test: Induction of p53 activation in human HCT116 cells assessed as upregulation of p21 expression at 1 to 5 uM after 12 hrs by western blot analysis; assay type: cell-based; details: HCT-116
Cellular tumor antigen p53 (Homo sapiens), sequence (P04637 whole entry, looked up): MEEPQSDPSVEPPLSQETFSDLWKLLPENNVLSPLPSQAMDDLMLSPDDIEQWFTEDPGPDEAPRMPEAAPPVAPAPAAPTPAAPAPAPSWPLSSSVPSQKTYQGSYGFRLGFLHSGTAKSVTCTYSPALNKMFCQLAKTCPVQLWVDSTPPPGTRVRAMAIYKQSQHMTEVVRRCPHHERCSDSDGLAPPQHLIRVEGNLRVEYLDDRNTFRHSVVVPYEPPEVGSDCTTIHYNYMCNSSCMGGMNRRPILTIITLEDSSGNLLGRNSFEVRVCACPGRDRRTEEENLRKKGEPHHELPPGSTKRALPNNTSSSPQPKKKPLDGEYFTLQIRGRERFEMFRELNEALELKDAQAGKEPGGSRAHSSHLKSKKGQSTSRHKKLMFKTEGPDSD
Outline: (§2)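 HCT116 cells exposed 12 h to compound or vehicle, then lysed on ice in PBS with 1% NP-40, 0.5% deoxycholate, 0.1% SDS and protease inhibitors. Up to 50 µg protein run on SDS-PAGE and immunoblotted for phospho-p53 (Ser15), p53 and p21. Bands quantified by densitometry against β-actin; mean ± SD of three experiments.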

[12] = tested on: HCT-116; test: Potency index, ratio of SAHA IC50 to compound IC50 for human HCT116 cells; assay type: functional
Outline: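 HCT116 cells seeded at 10^4 cells/ml and adhered overnight, then treated 48 h over a concentration series with 0.1% DMSO as control. MTT readout; IC50 derived from inhibition % = (1 − OD treated/OD control) × 100, three independent measurements. Index = SAHA IC50 ÷ compound IC50.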

[13] = tested on: HCT-116; test: Induction of DNA damage in human HCT116 cells assessed as histone H2AX phosphorylation at S139 at 1 to 5 uM after 12 hrs by western blot analysis; assay type: functional, cell-based; outline: as §1
[14] = tested on: LoVo; test: Antiproliferative activity against human LoVo cells at 25 uM after 48 hrs by MTT assay; assay type: functional, cell-based
Outline: (§3)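 Single-point screen at 25 µM in HCT116, SW620 and LOVO cells. Cells seeded at 10^4 cells/ml in DMEM + 10% FBS and left to adhere overnight at 37 °C, 5% CO2. MTT read 48 h after dosing with 0.1% DMSO as the negative control. Inhibition % = (1 − OD treated/OD control) × 100; mean ± SD of three measurements.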

[15] = tested on: HCT-116; test: Antiproliferative activity against human HCT116 cells at 25 uM after 48 hrs by MTT assay; assay type: functional, cell-based; outline: as §3
[16] = tested on: SW-620; test: Antiproliferative activity against human SW620 cells at 25 uM after 48 hrs by MTT assay; assay type: functional, cell-based; outline: as §3
[17] = Cytotoxicity against rat IEC-18 cells assessed as survival after 48 hrs by MTT assay; assay type: cell-based
Outline: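 HCT116 and rat IEC-18 cells incubated 48 h over a 0–5 µM range. Viability measured by MTT and expressed as % of control. GI50 taken from the inhibition curves; three independent experiments.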

[18] = tested on: HCT-116; test: Induction of PARP cleavage in human HCT116 cells at 1 to 5 uM after 48 hrs by western blot analysis; assay type: functional, cell-based
Outline: (§4)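 HCT116 cells treated 48 h with or without compound. Western blots probed for Bax, Bcl-2, cleaved caspase-3 and PARP. Band intensities relative to β-actin by densitometry; means ± SD from three separate experiments.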

[19] = tested on: HCT-116; test: Induction of caspase-3 cleavage in human HCT116 cells at 1 to 5 uM after 48 hrs by western blot analysis; assay type: functional, cell-based; outline: as §4
[20] = molecular target: Cellular tumor antigen p53 (Homo sapiens) (UniProt P04637); test: Activation of p53 in human HCT116 cell at 0.1 to 5 uM after 12 hrs by western blot analysis; assay type: cell-based; details: HCT-116; outline: as §2
[21] = molecular target: Cellular tumor antigen p53 (Homo sapiens) (UniProt P04637); test: Activation of p53 in human HCT116 cells assessed as p53 phosphorylation at ser15 residue at 0.1 to 5 uM after 12 hrs by western blot analysis; assay type: cell-based; details: HCT-116; outline: as §2
[22] = molecular target: Cellular tumor antigen p53 (Homo sapiens) (UniProt P04637); test: Induction of p53 activation in human HCT116 cells assessed as upregulation of p21 expression at 0.1 to 5 uM after 12 hrs by western blot analysis; assay type: cell-based; details: HCT-116; outline: as §2
[23] = tested on: HCT-116; test: Induction of apoptosis in human HCT116 cells at 5 uM after 48 hrs by annexin V-FITC/propidium iodide staining-based flow cytometric analysis; assay type: functional
Outline: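 HCT116 cells cultured overnight, then exposed in triplicate for 48 h to 0.1, 1.0 or 5.0 µM, SAHA 5.0 µM or vehicle. Stained with FITC-Annexin V/PI for 15 min at room temperature.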

[24] = Antitumor activity against human HCT116 cells xenografted in BALB/c mouse assessed as tumor weight at 90 mg/kg, po measured twice per week over 22 days (reference value: 1.38 +/- 0.13 g); assay type: functional, HCT-116

| IC50 [1] [nM] | IC50 [2] [nM] | IC50 [6] [nM] | IC50 [7] [nM] | IC50 [8] [nM] | IC50 [9] [nM] | Structure (SMILES) | IC50 [3] [nM] | IC50 [4] [nM] | Ratio IC50 [12] | Activity [13] | further results |
| --- | --- | --- | --- | --- | --- | --- | --- | --- | --- | --- | --- |
| 3020 | 510 | 240 | 150 | 570 | 3150 | COc1ccc(-c2nc(NC(=O)NCCCC(=O)NO)cc3c4ccccc4n(C)c23)cc1 | 1330 | 1930 | 4 | Active | Activity [10]: Dose-dependent effect; Activity [11]: Active |
| 3770 | 670 | 130 | 61 | 390 | 4650 | COc1ccc(-c2nc(C(=O)NCCCC(=O)NO)cc3c2[nH]c2ccccc23)cc1 | 2720 | 4460 | 2 |  | Activity [14]: Active; Activity [15]: Active; Activity [16]: Active |
| 2170 | 350 | 79 | 93 | 200 | 1730 | COc1ccc(-c2nc(NC(=O)NCCCCC(=O)NO)cc3c2[nH]c2ccccc23)cc1 | 990 | 2020 |  |  |  |
| 3610 | 430 | 110 | 360 | 430 | 3110 | COc1ccc(-c2nc(NC(=O)NCCC(=O)NO)cc3c2[nH]c2ccccc23)cc1 | 3080 | 2690 |  |  |  |
|  |  |  |  |  |  | O=C(CCCCCCC(=O)Nc1ccccc1)NO [VORINOSTAT] |  |  |  | Active | GI50 at 48 h [17]: 9950 nM; GI50 [3]: 4640 nM; Activity [18]: Active; Activity [19]: Active; Activity [20]: inactive; Activity [21]: inactive; Activity [22]: Active; Activity [23]: 34.3%; Activity [24]: 0.62 g |

| Structure (SMILES) | IC50 [1] [nM] | IC50 [2] [nM] | IC50 [6] [nM] | IC50 [7] [nM] | IC50 [8] [nM] | IC50 [9] [nM] | IC50 [3] [nM] | IC50 [4] [nM] | Ratio IC50 [12] | Activity [13] | further results |
| --- | --- | --- | --- | --- | --- | --- | --- | --- | --- | --- | --- |
| COc1ccc2c(c1)[nH]c1c(C)nccc12 [HARMINE] | 53200 | > 10000 |  |  |  |  | 46700 | 42800 |  |  | Activity [5]: Active |
